Broadly, the IC50 is the point on the concentration scale where inhibition reaches its midpoint. Low values mean inhibition by little substance, high ones a need for much substance.

The results in this text go back to ChEMBL document CHEMBL3232988, “Design, synthesis and biological evaluation of a series of pyrano chalcone derivatives containing indole moiety as novel anti-tubulin agents” (Bioorg Med Chem, 2014).

SMILES strings stand for the structures.

For this experiment, the system named is HepG2. Kind of experiment: Antiproliferative activity against human HepG2 cells after 24 hrs by MTT assay. It is filed as functional, cell-based. The following applies: HepG2, 24 h. Put shortly:
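Seeded at 1 × 10⁴ cells per well, incubated 24 h before treatment. MTT (20 µL of 5 mg/mL in PBS) added per well and incubated until purple precipitate appeared. Medium removed, precipitate dissolved in 150 µL DMSO, shaken 10 min, absorbance read at 570 nm. Growth expressed as percentage of untreated control.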
`COc1ccc(C(=O)/C=C/c2cn(Cc3ccccc3C(F)(F)F)c3ccccc23)c2c1C=CC(C)(C)O2` showed an IC50 above 10000 nM.

Consider `COc1ccc(C(=O)/C=C/c2cn(Cc3ccccc3Cl)c3ccccc23)c2c1C=CC(C)(C)O2`, for which the IC50 turned out to be 1940 nM.

The compound `COc1ccc(C(=O)/C=C/c2cn(Cc3ccccc3Br)c3ccccc23)c2c1C=CC(C)(C)O2` gave an IC50 above 10000 nM.

Take `COc1ccc(C(=O)/C=C/c2cccc3ccn(C)c23)c2c1C=CC(C)(C)O2`: the IC50 is above 10000 nM. In turn, `Cc1ccc(S(=O)(=O)Oc2ccc(C(=O)/C=C/c3ccc4c(ccn4C)c3)c3c2C=CC(C)(C)O3)cc1` registered an IC50 of 860 nM. For `CCCOc1ccc(C(=O)/C=C/c2ccc3c(ccn3C)c2)c2c1C=CC(C)(C)O2` the value was 460 nM; for `COc1ccc(C(=O)/C=C/c2ccc3c(ccn3C)c2)c2c1C=CC(C)(C)O2`, 840 nM.

On to `COc1ccc(C(=O)/C=C/c2cccc3c2ccn3Cc2cccc(Cl)c2)c2c1C=CC(C)(C)O2`, for which the IC50 was above 10000 nM. For `CCCCOc1ccc(C(=O)/C=C/c2ccc3c(ccn3C)c2)c2c1C=CC(C)(C)O2` the value was 630 nM.

As to `COc1ccc(C(=O)/C=C/c2cccc3ccn(Cc4cccc(Br)c4)c23)c2c1C=CC(C)(C)O2`, the IC50 was above 10000 nM. For `COc1ccc(C(=O)/C=C/c2cn(Cc3cccc(F)c3)c3ccccc23)c2c1C=CC(C)(C)O2` the value was 3090 nM; for `CCn1ccc2c(/C=C/C(=O)c3ccc(OC)c4c3OC(C)(C)C=C4)cccc21`, 5540 nM; for `COc1ccc(C(=O)/C=C/c2cccc3c2ccn3Cc2cccc(Br)c2)c2c1C=CC(C)(C)O2`, above 10000 nM. Consider `COc1ccc(C(=O)/C=C/c2ccc3ccn(Cc4cccc(Cl)c4)c3c2)c2c1C=CC(C)(C)O2`, for which the IC50 was above 10000 nM. For `COc1ccc(C(=O)/C=C/c2ccc3cc[nH]c3c2)c2c1C=CC(C)(C)O2`, the IC50 came to 4950 nM. `CCn1cc(/C=C/C(=O)c2ccc(OC)c3c2OC(C)(C)C=C3)c2ccccc21` displayed an IC50 of 3010 nM.

Take `CCn1ccc2cccc(/C=C/C(=O)c3ccc(OC)c4c3OC(C)(C)C=C4)c21`: the IC50 is above 10000 nM. Compound `COc1ccc(C(=O)/C=C/c2cn(Cc3ccc(F)cc3)c3ccccc23)c2c1C=CC(C)(C)O2` registered an IC50 above 10000 nM. In the case of `CC(=O)Oc1ccc(C(=O)/C=C/c2ccc3c(ccn3C)c2)c2c1C=CC(C)(C)O2`, inhibition was half-maximal at 520 nM (IC50).

Regarding `CC(C)COc1ccc(C(=O)/C=C/c2ccc3c(ccn3C)c2)c2c1C=CC(C)(C)O2`, inhibition was half-maximal at 970 nM (IC50). As to `COc1ccc(C(=O)/C=C/c2ccc3ccn(Cc4cccc(Br)c4)c3c2)c2c1C=CC(C)(C)O2`, the IC50 is above 10000 nM. Compound `COc1ccc(C(=O)/C=C/c2ccc3c(ccn3CCN3CCCCC3)c2)c2c1C=CC(C)(C)O2` came in with an IC50 of 4450 nM.

On to `COc1ccc(C(=O)/C=C/c2cccc3[nH]ccc23)c2c1C=CC(C)(C)O2`, for which inhibition was half-maximal at 8380 nM (IC50). On to `CC(C)Oc1ccc(C(=O)/C=C/c2ccc3c(ccn3C)c2)c2c1C=CC(C)(C)O2`, for which the IC50 turned out to be 780 nM. For `COc1ccc(C(=O)/C=C/c2cn(Cc3ccc(Br)cc3)c3ccccc23)c2c1C=CC(C)(C)O2` the value was above 10000 nM; for `COc1ccc(C(=O)/C=C/c2cn(Cc3ccccc3F)c3ccccc23)c2c1C=CC(C)(C)O2`, 2750 nM; for `COc1ccc(C(=O)/C=C/c2cn(CC=C(C)C)c3ccccc23)c2c1C=CC(C)(C)O2`, 2810 nM.

Turning to `Cn1ccc2cc(/C=C/C(=O)c3ccc(OS(=O)(=O)c4cccc(C(F)(F)F)c4)c4c3OC(C)(C)C=C4)ccc21`, the midpoint of inhibition, the IC50, lay at 1550 nM. Take `COc1ccc(C(=O)/C=C/c2cn(C)c3ccccc23)c2c1C=CC(C)(C)O2`: the IC50 worked out at 2230 nM.

`CCCCC(=O)Oc1ccc(C(=O)/C=C/c2ccc3c(ccn3C)c2)c2c1C=CC(C)(C)O2` returned an IC50 of 920 nM. `COc1ccc(C(=O)/C=C/c2ccc3ccn(Cc4cccc(F)c4)c3c2)c2c1C=CC(C)(C)O2` showed an IC50 above 10000 nM. For `COc1ccc(C(=O)/C=C/c2cccc3cc[nH]c23)c2c1C=CC(C)(C)O2`, half-maximal inhibition (IC50) was put at 7620 nM. For `COc1cccc(S(=O)(=O)Oc2ccc(C(=O)/C=C/c3ccc4c(ccn4C)c3)c3c2C=CC(C)(C)O3)c1` the value was 750 nM; for `COc1ccc(C(=O)/C=C/c2cccc3c2ccn3C)c2c1C=CC(C)(C)O2`, 2750 nM.

`COc1ccc(C(=O)/C=C/c2cn(CC(C)C)c3ccccc23)c2c1C=CC(C)(C)O2` came in with an IC50 above 10000 nM. For `CCOc1ccc(C(=O)/C=C/c2ccc3c(ccn3C)c2)c2c1C=CC(C)(C)O2` the value was 750 nM. As for `COc1ccc(C(=O)/C=C/c2cn(Cc3cccc(Br)c3)c3ccccc23)c2c1C=CC(C)(C)O2`, the figure is 1380 nM; as for `CC(C)C(=O)Oc1ccc(C(=O)/C=C/c2ccc3c(ccn3C)c2)c2c1C=CC(C)(C)O2`, 370 nM. `Cn1ccc2cc(/C=C/C(=O)c3ccc(OS(=O)(=O)c4c(F)c(F)c(F)c(F)c4F)c4c3OC(C)(C)C=C4)ccc21`: the IC50 came out at 1530 nM. `CCn1ccc2ccc(/C=C/C(=O)c3ccc(OC)c4c3OC(C)(C)C=C4)cc21` gave an IC50 above 10000 nM.

Compound `Cn1ccc2cc(/C=C/C(=O)c3ccc(OS(=O)(=O)c4ccc(Br)cc4C(F)(F)F)c4c3OC(C)(C)C=C4)ccc21` yielded an IC50 of 620 nM. For `COc1ccc(C(=O)/C=C/c2cn(Cc3ccccc3)c3ccccc23)c2c1C=CC(C)(C)O2` the value was 1780 nM. Compound `COc1ccc(C(=O)/C=C/c2cn(Cc3ccc(Cl)cc3)c3ccccc23)c2c1C=CC(C)(C)O2` gave an IC50 above 10000 nM.

`COc1ccc(C(=O)/C=C/c2cn(Cc3cccc(C(F)(F)F)c3)c3ccccc23)c2c1C=CC(C)(C)O2` showed an IC50 of 2180 nM.

Compound `COCn1cc(/C=C/C(=O)c2ccc(OC)c3c2OC(C)(C)C=C3)c2ccccc21` gave an IC50 of 4700 nM. `CC(C)c1ccc(S(=O)(=O)Oc2ccc(C(=O)/C=C/c3ccc4c(ccn4C)c3)c3c2C=CC(C)(C)O3)cc1` displayed an IC50 of 1870 nM.

Compound `COc1ccc(C(=O)/C=C/c2cn(Cc3ccc(C(F)(F)F)cc3)c3ccccc23)c2c1C=CC(C)(C)O2` came in with an IC50 of 3460 nM.

Turning to `COc1ccc(C(=O)/C=C/c2cccc3ccn(Cc4cccc(F)c4)c23)c2c1C=CC(C)(C)O2`, the IC50 was above 10000 nM.

Turning to `COc1ccc(C(=O)/C=C/c2cccc3ccn(Cc4cccc(Cl)c4)c23)c2c1C=CC(C)(C)O2`, the IC50 is above 10000 nM. As to `COc1ccc(C(=O)/C=C/c2ccc3[nH]ccc3c2)c2c1C=CC(C)(C)O2`, it took 1060 nM to reach half-maximal inhibition (IC50). `COc1ccc(C(=O)/C=C/c2cccc3c2ccn3Cc2cccc(F)c2)c2c1C=CC(C)(C)O2`: the IC50 was above 10000 nM. For `COc1cc([N+](=O)[O-])ccc1S(=O)(=O)Oc1ccc(C(=O)/C=C/c2ccc3c(ccn3C)c2)c2c1C=CC(C)(C)O2` the value was 570 nM; for `Cn1ccc2cc(/C=C/C(=O)c3ccc(OS(=O)(=O)c4cc(F)cc(F)c4)c4c3OC(C)(C)C=C4)ccc21`, 690 nM. In turn, `COc1ccc(C(=O)/C=C/c2ccc3ccn(C)c3c2)c2c1C=CC(C)(C)O2` yielded an IC50 of 8850 nM. For `COc1ccc(C(=O)/C=C/c2cn(Cc3cccc(Cl)c3)c3ccccc23)c2c1C=CC(C)(C)O2` the value was 2130 nM.

`CCCCCOc1ccc(C(=O)/C=C/c2ccc3c(ccn3C)c2)c2c1C=CC(C)(C)O2` returned an IC50 of 670 nM. Take `COc1ccc(C(=O)/C=C/c2cn(CCN3CCOCC3)c3ccccc23)c2c1C=CC(C)(C)O2`: the IC50 was determined as 3230 nM.
